Results as given in ChEMBL document CHEMBL2057177, “Analogues of fenarimol are potent inhibitors of Trypanosoma cruzi and are efficacious in a murine model of Chagas disease” (J Med Chem, 2012).
Values after ≈ are worked out from the molar mass of the structure shown.

Tests used:
[1] = Kinetic solubility of the compound at pH 6.5 by nephelometric analysis; format: physicochemical; details: buffer, read-out: Kinetic_solubility
[2] = Plasma concentration in Swiss mouse at 20 mg/kg, po after 8 hrs; format: ADME, organism-based; set-up: dose 20 mg/kg, route oral
Summary of the method: (§1)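 Nonfasted male Swiss outbred mice (23.8–39.9 g), fed throughout. Dosed by oral gavage as solution or suspension in aqueous vehicle. Plasma assayed by LC-MS against blank-plasma standards after acetonitrile precipitation; LLOQ 0.001–0.015 μM.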

Trypanosoma cruzi = experiment: Antitrypanosomal activity against trypomastigotes of Trypanosoma cruzi Tulahuen expressing the beta- galactosidase gene infected rat L6 cells after 96 hrs; format: functional, organism-based; details: L6, 96 h
Summary of the method: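 Tulahuén trypomastigotes expressing β-galactosidase, maintained by serial passage in L6 cells. L6 cells seeded and left 24 h at 37 °C, 5% CO2, then infected at MOI 3 for 48 h. Compound exposure 96 h, benznidazole control. CPRG with 0.3% Nonidet P-40 added, absorbance at 530 nm after 4−6 h. IC50 taken from % inhibition curve; mean of at least two assays.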

[3] = Plasma concentration in Swiss mouse at 20 mg/kg, po after 1 hr; format: ADME, organism-based; set-up: dose 20 mg/kg, route oral; summary of the method: as §1
CYP3A4/5 = CYP3A4/5 (Homo sapiens, UniProt P08684+P20815); experiment: Inhibition of CYP3A4/5 in human liver microsomes; format: ADME, Microsome
[4] = Plasma concentration in Swiss mouse at 20 mg/kg, po after 24 hrs; format: ADME, organism-based; set-up: dose 20 mg/kg, route oral
L6 = experiment: Cytotoxicity against rat L6 cells after 72 hrs by Alamar Blue assay; format: cell-based; details: L6, 72 h
Summary of the method: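 L6 rat skeletal myoblasts in RPMI 1640 with 10% FBS. Exposed to compound for 72 h, seven-point serial dilutions in triplicate. Alamar Blue read at 570 and 630 nm. IC50 is the mean of at least two assays; podophyllotoxin used as control.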

[5] = Plasma concentration in Swiss mouse at 100 mg/kg, po after 8 hrs; format: ADME, organism-based; set-up: dose 100 mg/kg, route oral
Summary of the method: (§2)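 Nonfasted male Swiss Outbred mice weighing 23.8−39.9 g, with food and water freely available, dosed by oral gavage as an aqueous solution or suspension. Plasma proteins precipitated with acetonitrile and compound quantified by LC-MS against standards made in blank mouse plasma. Lower limit of quantitation 0.001−0.015 μM.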

[6] = Plasma concentration in Swiss mouse at 100 mg/kg, po after 1 hr; format: ADME, organism-based; set-up: dose 100 mg/kg, route oral; summary of the method: as §2

## N#Cc1ccc(C(O)(c2ccc(C(F)(F)F)cc2)c2cccnc2)c(F)c1 (racemic)
[1]
  solubility kinetic: 6.3 µg/mL (≈ 16.9 µM)
[2]
  concentration at 8 h: 300 nM
Trypanosoma cruzi
  IC50: 2 nM
[3]
  concentration at 1 h: 1400 nM
CYP3A4/5
  IC50: 4100 nM
[4]
  concentration at 24 h: 50 nM

## OC(c1ccc(Cl)cc1)(c1ccc(C(F)(F)F)cc1)c1cccnc1 (racemic)
Trypanosoma cruzi
  IC50: 8 nM

## OC(c1ccc(Cl)cc1)(c1cncnc1)c1cccc(F)c1 (racemic)
L6
  IC50: > 100000 nM

## OC(c1ccc(Cl)cc1)(c1cccnc1)c1nccs1 (racemic)
L6
  IC50: > 100000 nM

## NC(c1ccc(Cl)cc1)(c1cccnc1)c1ccccc1Cl (racemic)
Trypanosoma cruzi
  IC50: 90 nM

## OC(c1ccc(Cl)cc1)(c1cccnc1)c1ccc(Br)cc1F (racemic)
Trypanosoma cruzi
  IC50: 26 nM
L6
  IC50: 79200 nM

## OC(c1ccc(Cl)cc1)(c1ccncn1)c1ccccc1Cl (racemic)
L6
  IC50: > 100000 nM

## COC(c1ccc(Cl)cc1)(c1cccnc1)c1ccccc1Cl (racemic)
Trypanosoma cruzi
  IC50: 90 nM
L6
  IC50: 58700 nM

## OC(c1ccc(Cl)cc1)(c1cccnc1)c1ccsc1 (racemic)
L6
  IC50: > 100000 nM

## OC(c1ccc(Cl)cc1)(c1ccc(Cl)cc1)c1cncnc1
Trypanosoma cruzi
  IC50: 220 nM

## Clc1ccc(C(c2ccc(Cl)cc2)c2cncnc2)cc1
Trypanosoma cruzi
  IC50: 683 nM

## CC(C)c1ccc(C(O)(c2ccc(C(F)(F)F)cc2)c2cccnc2)cc1 (racemic)
Trypanosoma cruzi
  IC50: 2 nM
L6
  IC50: 56300 nM

## OC(c1ccc(Cl)cc1)(c1cccnc1)c1ccccc1C(F)(F)F (racemic)
Trypanosoma cruzi
  IC50: 120 nM

## N#Cc1ccc(C(O)(c2ccc(Cl)cc2)c2cccnc2)cc1 (racemic)
Trypanosoma cruzi
  IC50: 70 nM
L6
  IC50: > 100000 nM

## CC(C)Oc1ccc(C(O)(c2ccc(Cl)cc2)c2cccnc2)cc1 (racemic)
[1]
  solubility kinetic: 1.6 µg/mL (≈ 4.52 µM)
[5]
  concentration at 8 h: 600 nM
Trypanosoma cruzi
  IC50: 2 nM
[6]
  concentration at 1 h: 9600 nM
CYP3A4/5
  IC50: 1900 nM

## Clc1ccc(C(c2cncnc2)c2ccccc2Cl)cc1 (racemic)
L6
  IC50: > 100000 nM

## OC(c1ccc(Cl)cc1)(c1ccc(C(F)(F)F)cc1)c1cncnc1 (racemic)
Trypanosoma cruzi
  IC50: 197 nM
L6
  IC50: 66800 nM

## COc1ccc(C(O)(c2ccc(Cl)cc2)c2cccnc2)cc1 (racemic)
Trypanosoma cruzi
  IC50: 40 nM

## CC(C)Oc1ccc(C(O)(c2ccc(C(F)(F)F)cc2)c2cccnc2)cc1 (racemic)
[1]
  solubility kinetic: 1.6 µg/mL (≈ 4.13 µM)
Trypanosoma cruzi
  IC50: 4 nM
CYP3A4/5
  IC50: 1400 nM

## Clc1ccc(C(c2ccc(Cl)cc2)c2cccnc2)cc1
Trypanosoma cruzi
  IC50: 80 nM
L6
  IC50: 84700 nM

## Cc1ccc(C(O)(c2ccc(Cl)cc2)c2cncnc2)cc1 (racemic)
Trypanosoma cruzi
  IC50: 24 nM

## OC(c1ccc(Cl)cc1)(c1cccnc1)c1cccc(F)c1 (racemic)
Trypanosoma cruzi
  IC50: 100 nM
L6
  IC50: 66000 nM

## CC(C)Oc1ncc(C(O)(c2ccc(Cl)cc2)c2cccnc2)cn1 (racemic)
Trypanosoma cruzi
  IC50: 60 nM
L6
  IC50: > 100000 nM

## N#Cc1cccc(C(O)(c2ccc(Cl)cc2)c2cccnc2)c1 (racemic)
L6
  IC50: > 100000 nM

## OC(c1ccc(Cl)cc1)(c1cccnc1)c1cncs1 (racemic)
L6
  IC50: > 100000 nM

## CC(C)Oc1ccccc1C(O)(c1ccc(Cl)cc1)c1cccnc1 (racemic)
L6
  IC50: 48300 nM

## OC(c1ccc(Cl)cc1)(c1cccnc1)c1ccccc1Cl (racemic)
[1]
  solubility kinetic: 3.1 µg/mL (≈ 9.39 µM)
CYP3A4/5
  IC50: 600 nM

## OC(c1ccc(Cl)cc1)(c1ncccn1)c1ccccc1Cl (racemic)
L6
  IC50: > 100000 nM

## OC(c1ccc(Cl)cc1)(c1cccnc1)c1cnc(Cl)s1 (racemic)
L6
  IC50: > 100000 nM

## NC(=O)c1cccc(C(O)(c2cccnc2)c2ccc(Cl)cc2F)c1 (racemic)
[1]
  solubility kinetic: 50 µg/mL (≈ 140 µM)
[2]
  concentration at 8 h: 440 nM
Trypanosoma cruzi
  IC50: 25 nM
L6
  IC50: > 100000 nM
[3]
  concentration at 1 h: 10500 nM
CYP3A4/5
  IC50: 3900 nM
[4]
  concentration at 24 h: 6 nM

## OC(c1ccc(Cl)cc1)(c1cccnc1)c1ccccc1F (racemic)
Trypanosoma cruzi
  IC50: 35 nM
L6
  IC50: > 100000 nM

## OC(c1ccc(Cl)cc1)(c1cnccn1)c1ccccc1Cl (racemic)
L6
  IC50: > 100000 nM

## CC(C)Oc1ccc(C(O)(c2cccnc2)c2ccc(Cl)cc2F)cc1 (racemic)
[1]
  solubility kinetic: 1.6 µg/mL (≈ 4.3 µM)
Trypanosoma cruzi
  IC50: 1 nM
CYP3A4/5
  IC50: 1100 nM

## OC(c1ccc(Cl)cc1)(c1cccnc1)c1ccc(F)cc1F (racemic)
Trypanosoma cruzi
  IC50: 16 nM

## OC(c1ccc(Cl)cc1)(c1cncnc1)c1ccccc1F (racemic)
L6
  IC50: > 100000 nM

## OC(c1ccc(Cl)cc1)(c1cccnc1)c1cccc(C(F)(F)F)c1 (racemic)
Trypanosoma cruzi
  IC50: 70 nM

## N#CC(c1ccc(Cl)cc1)(c1cccnc1)c1ccccc1Cl (racemic)
Trypanosoma cruzi
  IC50: 50 nM

## Cc1ccc(C(O)(c2ccc(OC(C)C)cc2)c2cccnc2)c(F)c1 (racemic)
Trypanosoma cruzi
  IC50: 3 nM

## OC(c1ccc(Cl)cc1)(c1cccnc1)c1ccccc1Br (racemic)
Trypanosoma cruzi
  IC50: 70 nM

## N#Cc1ccc(C(O)(c2ccc(Cl)cc2)c2cccnc2)c(F)c1 (racemic)
L6
  IC50: > 100000 nM

## NC(=O)c1ccc(C(O)(c2ccc(C(F)(F)F)cc2)c2cccnc2)cc1 (racemic)
L6
  IC50: > 100000 nM

## OC(c1ccc(Cl)cc1)(c1cccnc1)c1cncnc1 (racemic)
[1]
  solubility kinetic: > 100 µg/mL
[2]
  concentration at 8 h: < 2 nM
L6
  IC50: > 100000 nM
[3]
  concentration at 1 h: 300 nM
CYP3A4/5
  IC50: 5000 nM

## CS(=O)(=O)Nc1ccc(C(O)(c2ccc(Cl)cc2)c2cccnc2)cc1 (racemic)
Trypanosoma cruzi
  IC50: 30 nM
L6
  IC50: > 100000 nM

## CC(C)Oc1ccc(C(O)(c2ccc(Cl)cc2)c2cccnc2)c(F)c1 (racemic)
Trypanosoma cruzi
  IC50: 26 nM
L6
  IC50: 58200 nM

## OC(c1ccc(C(F)(F)F)cc1)(c1cccnc1)c1ccc(Cl)cc1F (racemic)
[1]
  solubility kinetic: < 1.6 µg/mL
[2]
  concentration at 8 h: 230 nM
Trypanosoma cruzi
  IC50: 2 nM
L6
  IC50: > 100000 nM
[3]
  concentration at 1 h: 1240 nM
CYP3A4/5
  IC50: 1400 nM
[4]
  concentration at 24 h: 3 nM

## OC(c1ccc(Cl)cc1)(c1ccccn1)c1ccccc1Cl (racemic)
Trypanosoma cruzi
  IC50: 27000 nM
L6
  IC50: > 100000 nM

## CC(C)Oc1ccc(C(O)(c2cccnc2)c2cnc(Cl)nc2)cc1 (racemic)
Trypanosoma cruzi
  IC50: 304 nM
L6
  IC50: > 100000 nM

## OC(c1cccnc1)(c1cccs1)c1ccc(Cl)cc1F (racemic)
Trypanosoma cruzi
  IC50: 5 nM
L6
  IC50: > 100000 nM

## OC(c1ccc(C(F)(F)F)cc1)(c1ccc(C(F)(F)F)cc1)c1cccnc1
Trypanosoma cruzi
  IC50: 15 nM

## CN(C)c1ccc(C(O)(c2ccc(C(F)(F)F)cc2)c2cccnc2)cc1 (racemic)
Trypanosoma cruzi
  IC50: 6 nM

## NC(=O)c1cccc(C(O)(c2ccc(C(F)(F)F)cc2)c2cccnc2)c1 (racemic)
Trypanosoma cruzi
  IC50: 70 nM
L6
  IC50: > 100000 nM

## OC(c1ccc(Br)cc1)(c1ccc(C(F)(F)F)cc1)c1cccnc1 (racemic)
Trypanosoma cruzi
  IC50: 20 nM

## CC(C)CNC(c1ccc(Cl)cc1)(c1cccnc1)c1ccccc1Cl (racemic)
Trypanosoma cruzi
  IC50: 606 nM

## CC(C)Oc1cccc(C(O)(c2ccc(Cl)cc2)c2cccnc2)c1 (racemic)
Trypanosoma cruzi
  IC50: 82 nM
L6
  IC50: 67600 nM

## Cc1ccccc1C(O)(c1ccc(Cl)cc1)c1cccnc1 (racemic)
L6
  IC50: 82000 nM

## OC(c1ccc(Cl)cc1)(c1cccnc1)c1ccc(Cl)cc1F (racemic)
[1]
  solubility kinetic: 1.6 µg/mL (≈ 4.6 µM)
Trypanosoma cruzi
  IC50: 10 nM
L6
  IC50: 59400 nM
CYP3A4/5
  IC50: 900 nM

## OC(c1ccc(C(F)(F)F)cc1)(c1cccnc1)c1cc2ccccc2s1 (racemic)
Trypanosoma cruzi
  IC50: 20 nM

## Nc1ncc(C(O)(c2ccc(Cl)cc2)c2cccnc2)s1 (racemic)
Trypanosoma cruzi
  IC50: 260 nM
L6
  IC50: 56000 nM

## OC(c1ccc(Cl)cc1)(c1ccc(Cl)cc1)c1cccnc1
Trypanosoma cruzi
  IC50: 95 nM

## COc1cccc(C(O)(c2ccc(Cl)cc2)c2cccnc2)c1 (racemic)
Trypanosoma cruzi
  IC50: 60 nM

## [O-][n+]1cncc(C(O)(c2ccc(Cl)cc2)c2ccccc2Cl)c1 (racemic)
L6
  IC50: > 100000 nM

## CC(C)C(=O)Nc1ncc(C(O)(c2ccc(Cl)cc2)c2cccnc2)s1 (racemic)
Trypanosoma cruzi
  IC50: 21 nM
